≈ marks a conversion by molar mass, not a printed value.
Key:
Type in all cases: functional
Streptococcus pneumoniae [1] = experiment: Effective dose against mice infected with streptococcus pneumoniae after peroral administration (in vivo); conditions: in Mus musculus, po
[2] = system: Staphylococcus epidermidis; experiment: microbe, parasite or virus in culture
Staphylococcus aureus [3] = experiment: Effective dose against mice infected with Staphylococcus aureus after peroral administration (in vivo); conditions: in Mus musculus, po
Staphylococcus aureus [4] = experiment: MIC value measured against staphylococcus aureus X1
Haemophilus influenzae [5] = experiment: MIC value was measured against haemophilus influenzae CL
Streptococcus pyogenes [6] = experiment: MIC value measured against streptococcus pyogenes C203
Streptococcus pyogenes [7] = experiment: Effective dose against mice infected with streptococcus pyogenes after peroral administration (in vivo); conditions: in Mus musculus, po
Haemophilus influenzae [8] = experiment: MIC value was measured against haemophilus influenzae.
In short: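 Susceptibility determined by standard agar-dilution method against a panel of bacterial strains.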

Streptococcus pneumoniae [9] = experiment: MIC value measured against streptococcus pneumoniae Park1

Structure (SMILES) | MIC [2] [µg/mL] | MIC (Staphylococcus aureus [4]) [µg/mL] | MIC (Haemophilus influenzae [5]) [µg/mL] | MIC (Streptococcus pyogenes [6]) [µg/mL] | MIC (Haemophilus influenzae [8]) [µg/mL] | MIC (Streptococcus pneumoniae [9]) [µg/mL] | ED50 (Streptococcus pneumoniae [1]) [mg/kg] | ED50 (Staphylococcus aureus [3]) [mg/kg] | ED50 (Streptococcus pyogenes [7]) [mg/kg]
CC[C@H]1OC(=O)[C@H](C)[C@@H](OC2CC(C)(OC)C(O)C(C)O2)[C@H](C)[C@@H](OC2OC(C)CC(N(C)C)C2O)[C@](C)(O)C[C@@H](C)[C@H](NC)[C@H](C)[C@@H](O)[C@]1(C)O (stereo not given in full) | 0.25 (≈ 0.334 µM) | 1 (≈ 1.34 µM) | 0.5 (≈ 0.668 µM) | 0.06 (≈ 0.0801 µM) | 0.5 (≈ 0.668 µM) | – | 35 | 44 | 21
CC[C@H]1OC(=O)[C@H](C)[C@@H](OC2CC(C)(OC)C(O)C(C)O2)[C@H](C)[C@@H](OC2OC(C)CC(N(C)C)C2O)[C@](C)(O)C[C@@H](C)[C@H](N(C)C(C)C)[C@H](C)[C@@H](O)[C@]1(C)O (stereo not given in full) | 8 (≈ 10.1 µM) | 8 (≈ 10.1 µM) | 32 (≈ 40.5 µM) | 0.5 (≈ 0.632 µM) | 32 (≈ 40.5 µM) | 0.5 (≈ 0.632 µM) | – | – | –
CCCCCCCCCCCCN[C@@H]1[C@H](C)[C@@H](O)[C@](C)(O)[C@@H](CC)OC(=O)[C@H](C)[C@@H](OC2CC(C)(OC)C(O)C(C)O2)[C@H](C)[C@@H](OC2OC(C)CC(N(C)C)C2O)[C@](C)(O)C[C@H]1C (stereo not given in full) | 4 (≈ 4.43 µM) | 4 (≈ 4.43 µM) | – | 0.5 (≈ 0.554 µM) | – | 0.06 (≈ 0.0664 µM) | > 50 | > 45 | > 50
CC[C@H]1OC(=O)[C@H](C)[C@@H](OC2CC(C)(OC)C(O)C(C)O2)[C@H](C)[C@@H](OC2OC(C)CC(N(C)C)C2O)[C@](C)(O)C[C@@H](C)C(=O)[C@H](C)[C@@H](O)[C@H]1C (stereo not given in full) | 0.25 (≈ 0.348 µM) | 0.25 (≈ 0.348 µM) | 4 (≈ 5.57 µM) | 0.03 (≈ 0.0418 µM) | – | – | – | – | –
CC[C@H]1OC(=O)[C@H](C)[C@@H](OC2CC(C)(OC)C(O)C(C)O2)[C@H](C)[C@@H](OC2OC(C)CC(N(C)C)C2O)[C@](C)(O)C[C@@H](C)[C@H](NCC2CCCCCCC2)[C@H](C)[C@@H](O)[C@]1(C)O (stereo not given in full) | 0.5 (≈ 0.582 µM) | 1 (≈ 1.16 µM) | – | 0.06 (≈ 0.0698 µM) | – | – | – | – | –

Now from value to compound, other results behind:

MIC [2] [µg/mL] | MIC (Staphylococcus aureus [4]) [µg/mL] | MIC (Haemophilus influenzae [5]) [µg/mL] | MIC (Streptococcus pyogenes [6]) [µg/mL] | MIC (Haemophilus influenzae [8]) [µg/mL] | MIC (Streptococcus pneumoniae [9]) [µg/mL] | Structure (SMILES) | ED50 (Streptococcus pneumoniae [1]) [mg/kg] | ED50 (Staphylococcus aureus [3]) [mg/kg] | ED50 (Streptococcus pyogenes [7]) [mg/kg]
1 (≈ 1.22 µM) | 1 (≈ 1.22 µM) | 1 (≈ 1.22 µM) | 0.03 (≈ 0.0365 µM) | 1 (≈ 1.22 µM) | 0.015 (≈ 0.0183 µM) | CC[C@H]1OC(=O)[C@H](C)[C@@H](OC2CC(C)(OC)C(O)C(C)O2)[C@H](C)[C@@H](OC2OC(C)CC(N(C)C)C2O)[C@](C)(O)C[C@@H](C)[C@H](NCC(C)(C)CO)[C@H](C)[C@@H](O)[C@]1(C)O (stereo not given in full) | 46 | > 50 | 20
0.25 (≈ 0.276 µM) | 0.5 (≈ 0.552 µM) | 1 (≈ 1.1 µM) | 0.015 (≈ 0.0166 µM) | 1 (≈ 1.1 µM) | – | CC[C@H]1OC(=O)[C@H](C)[C@@H](OC2CC(C)(OC)C(O)C(C)O2)[C@H](C)[C@@H](OC2OC(C)CC(N(C)C)C2O)[C@](C)(O)C[C@@H](C)[C@H](NCCC(C)CCCC(C)(C)OC)[C@H](C)[C@@H](O)[C@]1(C)O (stereo not given in full) | 24 | > 46 | 25
0.25 (≈ 0.311 µM) | 1 (≈ 1.24 µM) | 1 (≈ 1.24 µM) | 0.06 (≈ 0.0745 µM) | 1 (≈ 1.24 µM) | 0.03 (≈ 0.0373 µM) | CC[C@H]1OC(=O)[C@H](C)[C@@H](OC2CC(C)(OC)C(O)C(C)O2)[C@H](C)[C@@H](OC2OC(C)CC(N(C)C)C2O)[C@](C)(O)C[C@@H](C)[C@H](NCCC(C)C)[C@H](C)[C@@H](O)[C@]1(C)O (stereo not given in full) | 11 | 13 | 9
1 (≈ 1.25 µM) | 1 (≈ 1.25 µM) | 2 (≈ 2.49 µM) | 1 (≈ 1.25 µM) | 2 (≈ 2.49 µM) | – | CC[C@H]1OC(=O)[C@H](C)[C@@H](OC2CC(C)(OC)C(O)C(C)O2)[C@H](C)[C@@H](OC2OC(C)CC(N(C)C)C2O)[C@](C)(O)C[C@@H](C)[C@H](NCCCC#N)[C@H](C)[C@@H](O)[C@]1(C)O (stereo not given in full) | 29 | 36 | 21
2 (≈ 2.28 µM) | 2 (≈ 2.28 µM) | 8 (≈ 9.13 µM) | 0.5 (≈ 0.571 µM) | 8 (≈ 9.13 µM) | 0.5 (≈ 0.571 µM) | CC[C@H]1OC(=O)[C@H](C)[C@@H](OC2CC(C)(OC)C(O)C(C)O2)[C@H](C)[C@@H](OC2OC(C)CC(N(C)C)C2O)[C@](C)(O)C[C@@H](C)[C@H](NC(C)CCCN(CC)CC)[C@H](C)[C@@H](O)[C@]1(C)O (stereo not given in full) | 18 | 41 | 31
0.5 (≈ 0.621 µM) | 0.5 (≈ 0.621 µM) | 1 (≈ 1.24 µM) | 0.06 (≈ 0.0745 µM) | 1 (≈ 1.24 µM) | 0.015 (≈ 0.0186 µM) | CCCCCN[C@@H]1[C@H](C)[C@@H](O)[C@](C)(O)[C@@H](CC)OC(=O)[C@H](C)[C@@H](OC2CC(C)(OC)C(O)C(C)O2)[C@H](C)[C@@H](OC2OC(C)CC(N(C)C)C2O)[C@](C)(O)C[C@H]1C (stereo not given in full) | 14 | 25 | 9

From ChEMBL document CHEMBL1125014, “Synthesis and structure-activity relationships of new 9-N-alkyl derivatives of 9(S)-erythromycylamine” (1990)
